Source: ChEMBL document CHEMBL4007404, “Identification of High-Potency Human TLR8 and Dual TLR7/TLR8 Agonists in Pyrimidine-2,4-diamines” (J Med Chem, 2017)
The source made the active and inactive calls. No cut-off for these calls is given here.

Legend:
Assay type in all cases: cell-based
[1] = target: T1, Toll-like receptor 9 (Homo sapiens) (UniProt Q9NR96); experiment: Activity at human TLR9 expressed in HEK293 cells co-expressing secreted alkaline phosphatase assessed as induction of NF-kappaB/AP-1 promoter activity by measuring increase in secreted alkaline phosphatase level by spectrophotometric method
T1 sequence (whole entry): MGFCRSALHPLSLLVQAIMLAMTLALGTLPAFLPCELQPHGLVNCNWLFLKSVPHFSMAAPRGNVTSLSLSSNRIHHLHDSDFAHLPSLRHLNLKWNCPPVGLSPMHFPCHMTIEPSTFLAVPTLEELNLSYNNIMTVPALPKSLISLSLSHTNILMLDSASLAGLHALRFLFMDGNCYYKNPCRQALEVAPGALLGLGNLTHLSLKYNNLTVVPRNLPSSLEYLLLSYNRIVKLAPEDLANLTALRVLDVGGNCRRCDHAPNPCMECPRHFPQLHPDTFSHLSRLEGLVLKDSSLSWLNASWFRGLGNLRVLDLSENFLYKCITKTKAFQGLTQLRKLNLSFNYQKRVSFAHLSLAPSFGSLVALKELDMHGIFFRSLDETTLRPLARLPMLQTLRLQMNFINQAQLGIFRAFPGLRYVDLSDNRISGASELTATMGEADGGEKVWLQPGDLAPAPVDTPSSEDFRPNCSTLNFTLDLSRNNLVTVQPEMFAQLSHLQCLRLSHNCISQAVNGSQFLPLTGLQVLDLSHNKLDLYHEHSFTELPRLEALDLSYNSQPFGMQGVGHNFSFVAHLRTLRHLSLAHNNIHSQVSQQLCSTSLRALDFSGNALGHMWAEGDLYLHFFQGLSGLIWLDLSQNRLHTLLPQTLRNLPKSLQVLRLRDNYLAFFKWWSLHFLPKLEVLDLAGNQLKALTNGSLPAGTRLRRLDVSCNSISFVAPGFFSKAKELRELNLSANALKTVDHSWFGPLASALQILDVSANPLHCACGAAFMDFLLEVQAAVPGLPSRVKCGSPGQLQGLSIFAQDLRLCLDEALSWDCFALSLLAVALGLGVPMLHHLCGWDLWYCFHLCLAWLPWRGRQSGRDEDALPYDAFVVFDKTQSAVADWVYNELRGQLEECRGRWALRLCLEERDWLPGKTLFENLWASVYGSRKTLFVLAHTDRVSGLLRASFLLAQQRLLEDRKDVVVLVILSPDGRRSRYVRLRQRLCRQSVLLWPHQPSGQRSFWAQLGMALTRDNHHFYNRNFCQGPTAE
Outline: (§1)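 HEK293 cells stably co-transfected with the relevant human TLR (2, 3, 4, 5, 7, 8 or 9) plus an NF-κB/AP-1-driven secreted alkaline phosphatase reporter, kept in selection medium. Cells at ~10⁵ cells/ml were exposed to graded concentrations of stimuli in 384-well format, liquid-handler assisted. Supernatant sAP was read at 620 nm with an alkaline phosphatase-specific chromogen.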

[2] = target: Toll-like receptor 2 (Homo sapiens) (UniProt O60603); experiment: Activity at human TLR2 expressed in HEK293 cells co-expressing secreted alkaline phosphatase assessed as induction of NF-kappaB/AP-1 promoter activity by measuring increase in secreted alkaline phosphatase level by spectrophotometric method; outline: as §1
Toll-like receptor 2 (Homo sapiens), sequence (O60603 whole entry): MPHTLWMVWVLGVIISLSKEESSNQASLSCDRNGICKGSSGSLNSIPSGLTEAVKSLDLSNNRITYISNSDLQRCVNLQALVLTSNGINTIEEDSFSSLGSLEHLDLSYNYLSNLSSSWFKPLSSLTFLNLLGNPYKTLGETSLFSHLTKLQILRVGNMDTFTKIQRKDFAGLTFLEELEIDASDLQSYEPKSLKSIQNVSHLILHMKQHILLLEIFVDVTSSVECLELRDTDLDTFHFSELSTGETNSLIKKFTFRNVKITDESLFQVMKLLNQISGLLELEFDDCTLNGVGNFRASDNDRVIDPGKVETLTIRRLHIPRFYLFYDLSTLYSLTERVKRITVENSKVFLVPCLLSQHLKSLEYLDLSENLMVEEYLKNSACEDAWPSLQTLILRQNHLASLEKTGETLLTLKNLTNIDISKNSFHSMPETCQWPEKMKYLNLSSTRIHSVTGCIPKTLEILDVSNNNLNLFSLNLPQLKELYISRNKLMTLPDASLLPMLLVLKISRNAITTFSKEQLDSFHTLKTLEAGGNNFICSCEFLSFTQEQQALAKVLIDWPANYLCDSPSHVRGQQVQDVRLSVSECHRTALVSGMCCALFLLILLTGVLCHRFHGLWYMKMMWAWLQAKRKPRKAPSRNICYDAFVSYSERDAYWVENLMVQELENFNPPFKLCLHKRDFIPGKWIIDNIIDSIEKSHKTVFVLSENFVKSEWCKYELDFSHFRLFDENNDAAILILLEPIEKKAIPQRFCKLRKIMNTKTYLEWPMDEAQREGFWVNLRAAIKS

Toll-like receptor 8 = target: T2, Toll-like receptor 8 (Homo sapiens, UniProt Q9NR97); experiment: Agonist activity at human TLR8 expressed in HEK293 cells co-expressing secreted alkaline phosphatase assessed as induction of NF-kappaB/AP-1 promoter activity by measuring increase in secreted alkaline phosphatase level by spectrophotometric method; outline: as §1
T2 sequence (Q9NR97 whole entry): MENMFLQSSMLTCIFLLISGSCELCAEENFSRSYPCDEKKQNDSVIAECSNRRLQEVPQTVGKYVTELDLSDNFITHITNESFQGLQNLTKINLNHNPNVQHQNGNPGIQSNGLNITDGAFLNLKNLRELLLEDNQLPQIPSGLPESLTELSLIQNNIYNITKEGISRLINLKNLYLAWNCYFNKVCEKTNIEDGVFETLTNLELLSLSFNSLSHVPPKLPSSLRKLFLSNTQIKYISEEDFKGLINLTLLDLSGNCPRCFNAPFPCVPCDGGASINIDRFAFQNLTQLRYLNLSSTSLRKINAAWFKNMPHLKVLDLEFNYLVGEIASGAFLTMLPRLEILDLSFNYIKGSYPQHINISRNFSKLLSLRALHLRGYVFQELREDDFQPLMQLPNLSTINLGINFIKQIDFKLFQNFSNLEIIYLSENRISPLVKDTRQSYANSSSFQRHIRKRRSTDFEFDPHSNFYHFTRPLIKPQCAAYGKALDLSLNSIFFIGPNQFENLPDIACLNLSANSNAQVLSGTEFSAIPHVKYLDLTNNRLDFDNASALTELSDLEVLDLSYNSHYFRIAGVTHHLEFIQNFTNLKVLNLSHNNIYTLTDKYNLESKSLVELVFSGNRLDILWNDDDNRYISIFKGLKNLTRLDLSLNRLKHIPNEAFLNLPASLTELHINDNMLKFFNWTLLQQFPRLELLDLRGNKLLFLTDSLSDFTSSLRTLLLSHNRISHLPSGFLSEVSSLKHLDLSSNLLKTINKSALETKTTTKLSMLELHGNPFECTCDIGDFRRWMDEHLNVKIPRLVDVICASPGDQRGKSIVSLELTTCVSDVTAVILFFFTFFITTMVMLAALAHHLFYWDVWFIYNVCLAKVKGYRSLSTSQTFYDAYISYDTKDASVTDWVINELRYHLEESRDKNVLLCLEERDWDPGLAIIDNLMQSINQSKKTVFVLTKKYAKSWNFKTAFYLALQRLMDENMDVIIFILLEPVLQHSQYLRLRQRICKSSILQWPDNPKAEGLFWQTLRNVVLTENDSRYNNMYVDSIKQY

[3] = target: Toll-like receptor 5 (Homo sapiens) (UniProt O60602); experiment: Activity at human TLR5 expressed in HEK293 cells co-expressing secreted alkaline phosphatase assessed as induction of NF-kappaB/AP-1 promoter activity by measuring increase in secreted alkaline phosphatase level by spectrophotometric method; outline: as §1
Toll-like receptor 5 (Homo sapiens), sequence (O60602 whole entry): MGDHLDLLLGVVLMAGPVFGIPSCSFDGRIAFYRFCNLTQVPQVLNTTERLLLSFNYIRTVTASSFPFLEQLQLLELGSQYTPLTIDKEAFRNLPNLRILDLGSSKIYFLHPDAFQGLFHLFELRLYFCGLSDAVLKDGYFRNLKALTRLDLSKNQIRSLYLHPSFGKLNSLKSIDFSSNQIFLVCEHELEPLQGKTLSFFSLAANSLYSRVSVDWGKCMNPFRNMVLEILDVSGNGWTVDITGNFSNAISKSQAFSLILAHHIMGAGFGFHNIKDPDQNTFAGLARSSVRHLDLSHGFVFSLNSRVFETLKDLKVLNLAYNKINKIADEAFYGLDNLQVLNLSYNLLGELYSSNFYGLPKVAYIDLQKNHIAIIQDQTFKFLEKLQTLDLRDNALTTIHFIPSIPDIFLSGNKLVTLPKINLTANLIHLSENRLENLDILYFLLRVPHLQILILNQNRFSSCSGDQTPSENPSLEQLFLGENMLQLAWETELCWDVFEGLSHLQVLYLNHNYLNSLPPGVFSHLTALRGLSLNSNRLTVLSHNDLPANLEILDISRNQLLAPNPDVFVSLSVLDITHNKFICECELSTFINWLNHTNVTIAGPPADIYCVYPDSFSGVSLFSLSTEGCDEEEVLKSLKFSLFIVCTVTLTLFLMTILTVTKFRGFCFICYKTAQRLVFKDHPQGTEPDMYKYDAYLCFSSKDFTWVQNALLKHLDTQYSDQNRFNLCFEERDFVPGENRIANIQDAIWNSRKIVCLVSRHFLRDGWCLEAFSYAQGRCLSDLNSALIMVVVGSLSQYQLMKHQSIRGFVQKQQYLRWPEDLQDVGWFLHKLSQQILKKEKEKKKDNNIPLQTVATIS

[4] = target: Toll-like receptor 3 (Homo sapiens) (UniProt O15455); experiment: Activity at human TLR3 expressed in HEK293 cells co-expressing secreted alkaline phosphatase assessed as induction of NF-kappaB/AP-1 promoter activity by measuring increase in secreted alkaline phosphatase level by spectrophotometric method; outline: as §1
Toll-like receptor 3 (Homo sapiens), sequence (O15455 whole entry): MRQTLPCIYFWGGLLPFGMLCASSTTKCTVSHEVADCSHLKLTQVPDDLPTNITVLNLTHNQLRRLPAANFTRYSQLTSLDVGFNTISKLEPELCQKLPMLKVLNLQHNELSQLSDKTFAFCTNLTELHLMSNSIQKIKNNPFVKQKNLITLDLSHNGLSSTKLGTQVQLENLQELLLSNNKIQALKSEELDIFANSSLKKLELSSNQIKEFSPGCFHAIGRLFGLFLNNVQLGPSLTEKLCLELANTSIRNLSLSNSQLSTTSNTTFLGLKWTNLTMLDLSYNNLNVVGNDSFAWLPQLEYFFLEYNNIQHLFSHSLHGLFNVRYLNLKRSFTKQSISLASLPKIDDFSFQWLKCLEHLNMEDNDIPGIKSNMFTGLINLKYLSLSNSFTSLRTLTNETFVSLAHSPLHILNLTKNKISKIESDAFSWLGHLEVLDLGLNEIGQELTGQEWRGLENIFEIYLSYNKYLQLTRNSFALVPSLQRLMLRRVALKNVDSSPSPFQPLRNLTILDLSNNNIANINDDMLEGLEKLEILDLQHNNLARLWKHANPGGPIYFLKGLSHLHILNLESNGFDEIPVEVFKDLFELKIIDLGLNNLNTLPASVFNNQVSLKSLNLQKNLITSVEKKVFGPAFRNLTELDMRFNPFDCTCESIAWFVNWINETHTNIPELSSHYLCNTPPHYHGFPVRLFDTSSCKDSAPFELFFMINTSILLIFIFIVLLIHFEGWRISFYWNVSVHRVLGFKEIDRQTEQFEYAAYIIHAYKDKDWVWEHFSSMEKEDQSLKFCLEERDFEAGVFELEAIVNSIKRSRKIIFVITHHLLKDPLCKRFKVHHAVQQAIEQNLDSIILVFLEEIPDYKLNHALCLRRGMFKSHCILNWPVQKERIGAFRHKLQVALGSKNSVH

[5] = target: Toll-like receptor 4 (Homo sapiens) (UniProt O00206); experiment: Activity at human TLR4 expressed in HEK293 cells co-expressing secreted alkaline phosphatase assessed as induction of NF-kappaB/AP-1 promoter activity by measuring increase in secreted alkaline phosphatase level by spectrophotometric method; outline: as §1
Toll-like receptor 4 (Homo sapiens), sequence (O00206 whole entry): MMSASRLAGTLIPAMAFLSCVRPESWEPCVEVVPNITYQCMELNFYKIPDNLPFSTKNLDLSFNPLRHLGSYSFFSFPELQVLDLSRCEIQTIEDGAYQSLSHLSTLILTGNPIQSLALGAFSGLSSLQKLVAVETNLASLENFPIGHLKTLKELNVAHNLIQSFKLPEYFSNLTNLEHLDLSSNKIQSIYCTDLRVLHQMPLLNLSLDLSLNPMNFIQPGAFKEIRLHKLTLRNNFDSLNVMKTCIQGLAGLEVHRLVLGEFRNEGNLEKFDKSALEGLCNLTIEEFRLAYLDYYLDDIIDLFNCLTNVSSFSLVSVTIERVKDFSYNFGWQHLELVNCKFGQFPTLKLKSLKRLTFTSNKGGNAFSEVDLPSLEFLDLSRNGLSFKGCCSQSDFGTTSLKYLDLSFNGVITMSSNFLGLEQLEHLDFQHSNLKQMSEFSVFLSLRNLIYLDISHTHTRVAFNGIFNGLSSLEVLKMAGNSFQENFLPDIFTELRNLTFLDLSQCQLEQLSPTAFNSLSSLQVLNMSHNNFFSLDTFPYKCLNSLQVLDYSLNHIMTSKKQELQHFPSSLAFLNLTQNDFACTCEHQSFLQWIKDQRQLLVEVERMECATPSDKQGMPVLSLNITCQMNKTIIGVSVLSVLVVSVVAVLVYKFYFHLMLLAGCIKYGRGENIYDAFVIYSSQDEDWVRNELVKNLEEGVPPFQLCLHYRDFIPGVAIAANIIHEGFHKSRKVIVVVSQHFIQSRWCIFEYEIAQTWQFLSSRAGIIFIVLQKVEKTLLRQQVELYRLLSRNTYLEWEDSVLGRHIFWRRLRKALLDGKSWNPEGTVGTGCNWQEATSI

Which results are given for CCCCNc1nc(N)nc(C)c1CCCCN1CCOCC1?
Activity [1]: inactive; Activity [2]: inactive; EC50 (Toll-like receptor 8): 128 nM; Activity [3]: inactive; Activity [4]: inactive; Activity [5]: inactive

For CCCCCc1c(C)nc(N)nc1NCCCC, which Activity [1] is on record?
Its Activity is “inactive”.

What about the Activity [2] of the same compound?
Its Activity is “inactive”.

What about the EC50 (Toll-like receptor 8) of the same compound?
The EC50 was 1220 nM.

What about the Activity [3] of the same compound?
Its Activity is “inactive”.

And the Activity [4]?
Its Activity is “inactive”.

And the Activity [5]?
The Activity was “inactive”.

Which results are given for CCCCNc1nc(N)nc(C)c1C#CCN1CCOCC1?
Activity [1]: inactive; Activity [2]: inactive; EC50 (Toll-like receptor 8): 16200 nM; Activity [3]: inactive; Activity [4]: inactive; Activity [5]: inactive

Which results are given for CCCCNc1nc(N)nc(C)c1CCCC?
Activity [1]: inactive; Activity [2]: inactive; EC50 (Toll-like receptor 8): 780 nM; Activity [3]: inactive; Activity [4]: inactive; Activity [5]: inactive

How did the Activity [1] turn out when CCCCNc1nc(N)nc(C)c1CCCCc1ccccc1 was run?
The Activity was “inactive”.

What about the Activity [2] of the same compound?
Its Activity is “inactive”.

And the EC50 (Toll-like receptor 8)?
The EC50 was 857 nM.

What about the Activity [3] of the same compound?
Its Activity is “inactive”.

What about the Activity [4] of the same compound?
Its Activity is “inactive”.

And the Activity [5]?
The Activity was “inactive”.

Which Activity [1] does the source give for CCCCNc1nc(N)nc(C)c1CCCN1CCN(C(=O)OC(C)(C)C)CC1 here?
The Activity was “inactive”.

What about the Activity [2] of the same compound?
Its Activity is “inactive”.

And the EC50 (Toll-like receptor 8)?
The EC50 was 300 nM.

What about the Activity [3] of the same compound?
Its Activity is “inactive”.

What about the Activity [4] of the same compound?
Its Activity is “inactive”.

And the Activity [5]?
The Activity was “inactive”.

Which Activity [1] does the source give for CCCCNc1nc(N)nc(C)c1C#CCN1CCCCC1 here?
The Activity was “inactive”.

What about the Activity [2] of the same compound?
The Activity was “inactive”.

What about the EC50 (Toll-like receptor 8) of the same compound?
The EC50 was 3790 nM.

What about the Activity [3] of the same compound?
Its Activity is “inactive”.

What about the Activity [4] of the same compound?
The Activity was “inactive”.

What about the Activity [5] of the same compound?
Its Activity is “inactive”.

Which results are given for CCCCNc1nc(N)nc(C)c1CCCN1CCCCCC1?
Activity [1]: inactive; Activity [2]: inactive; EC50 (Toll-like receptor 8): 178 nM; Activity [3]: inactive; Activity [4]: inactive; Activity [5]: inactive

Which results are given for CCCCNc1nc(N)nc(C)c1CC?
Activity [1]: inactive; Activity [2]: inactive; EC50 (Toll-like receptor 8): 1660 nM; Activity [3]: inactive; Activity [4]: inactive; Activity [5]: inactive

For CCCCNc1nc(N)nc(C)c1CCCN1CCN(c2ccccc2)CC1, which Activity [1] is on record?
The Activity was “inactive”.

What about the Activity [2] of the same compound?
The Activity was “inactive”.

What about the EC50 (Toll-like receptor 8) of the same compound?
Its EC50 is 92 nM.

And the Activity [3]?
Its Activity is “inactive”.

And the Activity [4]?
The Activity was “inactive”.

And the Activity [5]?
The Activity was “inactive”.

How did the Activity [1] turn out when CCCCNc1nc(N)nc(C)c1CCCN1Cc2ccccc2C1 was run?
Its Activity is “inactive”.

What about the Activity [2] of the same compound?
Its Activity is “inactive”.

What about the EC50 (Toll-like receptor 8) of the same compound?
Its EC50 is 29 nM.

What about the Activity [3] of the same compound?
The Activity was “inactive”.

And the Activity [4]?
Its Activity is “inactive”.

What about the Activity [5] of the same compound?
Its Activity is “inactive”.

CCCCNc1nc(N)nc(C)c1CCCn1cccn1 was tested. Which Activity [1] did it give?
Its Activity is “inactive”.

And the Activity [2]?
Its Activity is “inactive”.

What about the EC50 (Toll-like receptor 8) of the same compound?
Its EC50 is 1050 nM.

And the Activity [3]?
Its Activity is “inactive”.

And the Activity [4]?
The Activity was “inactive”.

And the Activity [5]?
Its Activity is “inactive”.
